Data reported in ChEMBL document CHEMBL4359914, “Design, synthesis and biological evaluation of stereo- and regioisomers of amino aryl esters as multidrug resistance (MDR) reversers” (Eur J Med Chem, 2019).
Calls of active or inactive are those of the source. The calls are words filed in the database; no cut-off is given here.

Columns and labels:
[1] = Stability of compound in human plasma assessed as half life at 1 uM incubated for 120 min by LC-MS/MS analysis; assay type: ADME, cell-free
Summary of the method: (§1)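 Analyte added to PBS or human plasma (healthy volunteer, stored at -80 °C) to 1 μM; incubated at 37 °C for 0, 30, 60 and 120 min, triplicate per time point. Internal standard solution added, centrifuged, supernatant dried under nitrogen and redissolved. Analyte quantified by LC-MS/MS in MRM mode; half-life derived from decay rate k.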

[2] = target: T1, ATP-dependent translocase ABCB1 (Homo sapiens, UniProt P08183); assay: Inhibition of P-gp in human K562/DOX cells assessed as drug level causing maximum increase in nuclear pirarubicin concentration incubated for 30 mins by fluorescence based assay relative to control; assay type: cell-based; conditions: 0.5 h
T1 sequence (P08183 whole entry): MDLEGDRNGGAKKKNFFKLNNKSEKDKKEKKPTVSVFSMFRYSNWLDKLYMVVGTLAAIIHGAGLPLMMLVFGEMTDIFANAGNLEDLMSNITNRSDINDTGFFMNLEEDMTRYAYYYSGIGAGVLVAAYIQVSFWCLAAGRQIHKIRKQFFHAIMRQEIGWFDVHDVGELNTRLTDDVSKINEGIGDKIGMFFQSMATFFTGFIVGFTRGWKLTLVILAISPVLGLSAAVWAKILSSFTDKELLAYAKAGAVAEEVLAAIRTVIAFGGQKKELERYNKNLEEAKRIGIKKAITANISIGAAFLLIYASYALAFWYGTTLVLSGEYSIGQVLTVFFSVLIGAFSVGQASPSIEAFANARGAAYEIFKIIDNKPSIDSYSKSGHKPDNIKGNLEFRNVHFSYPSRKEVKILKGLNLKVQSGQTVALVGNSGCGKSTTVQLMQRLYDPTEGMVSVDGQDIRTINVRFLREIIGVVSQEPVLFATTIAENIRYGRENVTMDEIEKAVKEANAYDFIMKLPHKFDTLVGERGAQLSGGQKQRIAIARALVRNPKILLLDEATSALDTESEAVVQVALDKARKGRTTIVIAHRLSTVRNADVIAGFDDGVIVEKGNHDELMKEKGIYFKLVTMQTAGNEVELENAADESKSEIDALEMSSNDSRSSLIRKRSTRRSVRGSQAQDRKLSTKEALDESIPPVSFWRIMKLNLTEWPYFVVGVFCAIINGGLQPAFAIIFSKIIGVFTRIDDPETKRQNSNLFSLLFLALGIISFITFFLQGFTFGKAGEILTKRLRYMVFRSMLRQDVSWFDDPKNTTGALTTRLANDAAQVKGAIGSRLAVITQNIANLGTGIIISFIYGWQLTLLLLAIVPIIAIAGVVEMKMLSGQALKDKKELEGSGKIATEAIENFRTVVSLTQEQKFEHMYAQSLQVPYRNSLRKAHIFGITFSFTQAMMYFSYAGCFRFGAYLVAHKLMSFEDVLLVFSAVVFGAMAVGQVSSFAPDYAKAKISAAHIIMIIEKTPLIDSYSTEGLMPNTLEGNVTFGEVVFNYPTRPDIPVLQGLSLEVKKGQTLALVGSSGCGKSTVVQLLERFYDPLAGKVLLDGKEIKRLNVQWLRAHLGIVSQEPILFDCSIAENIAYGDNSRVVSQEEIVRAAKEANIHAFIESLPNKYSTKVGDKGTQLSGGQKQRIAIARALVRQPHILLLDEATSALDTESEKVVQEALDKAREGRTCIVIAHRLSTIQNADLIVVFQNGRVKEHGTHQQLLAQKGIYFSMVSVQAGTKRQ

[3] = target: T1, ATP-dependent translocase ABCB1; assay: Inhibition of P-gp (unknown origin) expressed in MDCK-MDR1 cells assessed as increase in calcein-AM accumulation incubated for 30 mins by calcein-AM dye based fluorescence assay; assay type: cell-based
[4] = target: T1, ATP-dependent translocase ABCB1; assay: Inhibition of MDR1 (unknown origin) expressed in MDCK-MDR1 cells assessed as decrease in ATP consumption incubated for 2 hrs by ATPlite luminescence assay; assay type: cell-based; conditions: mdck-mdr1, 2 h
BCRP (ABCG2) = target: T2, BCRP (ABCG2) (Homo sapiens, UniProt Q9UNQ0); assay: Inhibition of BCRP (unknown origin) expressed in MDCK cells assessed as increase in Hoechst 33342 accumulation at upto 100 uM incubated for 30 mins by Hoechst 33342 dye based fluorescence assay; assay type: cell-based; conditions: MDCK cells expressing BCRP, probe Hoechst 33342
T2 sequence (Q9UNQ0 whole entry): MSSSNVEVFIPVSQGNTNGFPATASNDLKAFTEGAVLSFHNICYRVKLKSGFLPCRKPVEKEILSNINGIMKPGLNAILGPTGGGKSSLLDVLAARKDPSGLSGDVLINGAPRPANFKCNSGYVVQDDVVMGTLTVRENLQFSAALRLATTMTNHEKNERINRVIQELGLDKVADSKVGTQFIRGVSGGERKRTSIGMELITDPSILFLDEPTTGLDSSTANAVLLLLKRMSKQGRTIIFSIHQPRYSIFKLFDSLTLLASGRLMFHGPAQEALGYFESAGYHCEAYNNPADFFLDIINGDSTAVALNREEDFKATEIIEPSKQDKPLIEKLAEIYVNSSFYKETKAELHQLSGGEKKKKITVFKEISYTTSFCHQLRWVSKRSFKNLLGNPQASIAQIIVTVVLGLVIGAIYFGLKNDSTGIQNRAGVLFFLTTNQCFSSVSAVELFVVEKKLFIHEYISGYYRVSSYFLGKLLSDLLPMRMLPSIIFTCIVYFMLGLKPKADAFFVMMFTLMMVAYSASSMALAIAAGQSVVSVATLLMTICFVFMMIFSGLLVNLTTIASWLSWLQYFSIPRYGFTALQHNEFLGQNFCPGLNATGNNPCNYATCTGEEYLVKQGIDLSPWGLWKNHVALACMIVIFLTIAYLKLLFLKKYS

[5] = target: T3, Broad substrate specificity ATP-binding cassette transporter ABCG2 (Homo sapiens, UniProt Q9UNQ0); assay: Inhibition of BCRP (unknown origin) expressed in MDCK cells assessed as increase in Hoechst 33342 accumulation incubated for 30 mins by Hoechst 33342 dye based fluorescence assay; assay type: cell-based
T3 sequence (Q9UNQ0 whole entry): T2 sequence (Q9UNQ0 whole entry)

[6] = target: T1, ATP-dependent translocase ABCB1; assay: Inhibition of P-gp in human K562/DOX cells assessed as drug level causing 50% increase in nuclear pirarubicin concentration incubated for 30 mins by fluorescence based assay; assay type: cell-based; conditions: read-out: I0.5
[7] = Chemical stability of compound assessed as half life in PBS at 1 uM incubated 120 mins by LC-MS/MS analysis; assay type: physicochemical; summary of the method: as §1
MDCK [8] = assay: Induction of ROS-mediated cell death in dog MDCK cells expressing MRP1 at 500 nM incubated for 24 hrs by DCFDA-AM staining based ATPlite luminescence assay; assay type: functional; conditions: Canis lupus familiaris
Summary of the method: (§2)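 Viability by ATPlite luminescence; untreated cell RLU set as 100%, results as % viable cells vs untreated. Quadruplicates, n = 3, means ± SD.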

P-gp (ABCB1) = P-gp (ABCB1) (Homo sapiens, UniProt P08183); assay: Inhibition of P-gp (unknown origin) in […] MDCK-MDR1 cells assessed as increase in doxorubicin-induced cytotoxicity at 500 nM […] by MTT assay relative to control; assay type: cell-based; conditions: probe doxorubicin
Chain of P-gp (ABCB1) (P08183 whole entry): as the sequence (P08183 whole entry) above

MDCK [9] = assay: Cytotoxicity against dog MDCK cells expressing MRP1 assessed as reduction in cell viability incubated for 24 hrs by MTT assay; assay type: functional, cell-based; conditions: Canis lupus familiaris
Summary of the method: (§3)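 MDCK parental, MDCK-MDR1 and MDCK-MRP1 cells grown in DMEM high glucose with 10% FBS, 2 mM glutamine, penicillin/streptomycin at 37 °C, 5% CO2. Compound exposure 24 h; viability by MTT. EC50 taken per line; selectivity ratio computed as EC50 parental/EC50 MDR.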

MDCK [10] = assay: Induction of ROS generation in dog MDCK cells over expressing MRP1 at 500 nM incubated for 24 hrs by DCFDA-AM staining based ATPlite luminescence assay; assay type: functional, cell-based; conditions: Canis lupus familiaris
Summary of the method: (§4)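 MDCK-MRP1 or MDCK-MDR1 cells grown 24 h in fresh medium or with 500 nM compound, with or without 10 mM N-acetyl-cysteine. Intracellular ROS measured fluorimetrically with DCFDA-AM probe, expressed as nmol/mg cellular protein; duplicates, n = 3, means ± SD.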

MDCK [11] = assay: Induction of ROS-mediated cell death in dog MDCK cells expressing MRP1 at 500 nM in presence of NAC incubated for 24 hrs by DCFDA-AM staining based ATPlite luminescence assay; assay type: functional; conditions: Canis lupus familiaris; summary of the method: as §2
MDCK [12] = assay: Cytotoxicity against dog MDCK cells assessed as reduction in cell viability incubated for 24 hrs by MTT assay; assay type: cell-based; conditions: Canis lupus familiaris; summary of the method: as §3
MDCK-MDR1 [13] = assay: Induction of ROS-mediated cell death in dog MDCK-MDR1 cells at 500 nM incubated for 24 hrs by DCFDA-AM staining based ATPlite luminescence assay; assay type: functional; conditions: Canis lupus familiaris; summary of the method: as §2
MDCK-MDR1 [14] = assay: Induction of ROS-mediated cell death in dog MDCK-MDR1 cells at 500 nM incubated for 24 hrs in presence of NAC by DCFDA-AM staining based ATPlite luminescence assay; assay type: functional; conditions: Canis lupus familiaris; summary of the method: as §2
MDCK-MDR1 [15] = assay: Cytotoxicity against dog MDCK-MDR1 cells assessed as reduction in cell viability incubated for 24 hrs by MTT assay; assay type: functional, cell-based; conditions: Canis lupus familiaris, MDCK-MDR1, 24 h; summary of the method: as §3
MDCK-MDR1 [16] = assay: Induction of ROS generation in dog MDCK-MDR1 cells at 500 nM incubated for 24 hrs by DCFDA-AM staining based ATPlite luminescence assay; assay type: functional, cell-based; conditions: Canis lupus familiaris; summary of the method: as §4

half-life at 1 µM [1] [h] | Alpha max [2] | EC50 [3] [µM] | inhibition (INH) [4] | inhibition at 0.5 h (BCRP (ABCG2)) [%] | EC50 ([5]; mdck) | IC50 [6] [µM] | half-life at 1 µM [7] [h] | EC50 ([5]; read-out: EC50) [µM] | Compound | Activity (MDCK [8]) | inhibition at 24 h, 0.5 µM (P-gp (ABCB1)) [%] | EC50 (MDCK [9]) [µM] | Activity (MDCK [10]) | Activity (MDCK [11]) | EC50 (MDCK [12]) [µM] | Activity (MDCK-MDR1 [13]) | Activity (MDCK-MDR1 [14]) | EC50 (MDCK-MDR1 [15]) [µM] | Activity (MDCK-MDR1 [16])
0.483 | 0.99 | 1 | Not Active | 0 | Not Active | 0.4 | ≥ 4 | – | COc1cc(/C=C/C(=O)OC[C@H](C)CN(C)CCCCCOC(=O)c2cc(OC)c(OC)c(OC)c2)cc(OC)c1OC | – | – | – | – | – | – | – | – | – | –
≥ 4 | 0.72 | 0.31 | Not Active | – | – | 0.35 | ≥ 4 | 41 | COc1cc(/C=C/C(=O)OCCCCCN(C)C[C@@H](C)COC(=O)c2cc(OC)c(OC)c(OC)c2)cc(OC)c1OC | Active | 30 | 11.7 | Active | Active | 100 | – | – | – | –
≥ 4 | 0.89 | 0.55 | Not Active | – | – | 0.54 | ≥ 4 | 6.4 | COc1cc(/C=C/C(=O)OCCCN(C)C[C@H](C)COC(=O)c2cc(OC)c(OC)c(OC)c2)cc(OC)c1OC | – | – | – | – | – | 100 | Active | Active | 40 | Active
